Experimental data: article PMC4514009 (Journal of Radioanalytical and Nuclear Chemistry, 2010)

Tested on: NMDAR
Assay: Autoradiography of NMDAR in vitro by storage phosphor imaging
Assay type: binding, Sprague–Dawley (SD) rat
Conditions: EB 0.3 mg pretreatment of slides
Outline: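 Sagittal brain sections from one healthy Sprague–Dawley rat (290 g) were fixed and air-dried, then shaken 30 min at room temperature in 50 mM Tris–HCl (pH 7.4) with 120 mM NaCl. EB 0.3 mg (60 μL) or saline was applied to the slides, which were preincubated 30 min at room temperature, then incubated with the radiotracer. They were washed three times for 30 min in ice-cold Tris–HCl and exposed 30 min to a phosphor screen. DLU mm−2 were read by ROI, and hippocampus/thalamus ratios were taken per section.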

O=c1c2ccccc2[se]n1-c1ccccc1 [EB, Ebselen]
effect on accumulation of ^99mTc-PQQ in hippocampus and cortex: can be inhibited
